Measurements of several laboratories.
Lines come from different studies, so protocols differ.
FGFR1: Fibroblast growth factor receptor 1 (FGFR1, Homo sapiens, UniProt P11362)

O=c1[nH]c2ccccc2n1C1CCN(Cc2ccc(-c3[nH]c4cc5ncnc5cc4nc3-c3ccccc3)cc2)CC1
remaining signal (FGFR1; cell-free assay; 0.5 µM): 102%

COCc1c(-c2cc3cc(C)cc(OC)c3s2)c2c(N)ncnn2c1CN1CCNC(=O)C1
inhibition (FGFR1; cell-free assay, competition with immobilised ligand; 1 µM): 98%

C#Cc1n[nH]c2c(-c3cn([C@@H](C)c4ccccn4)c(=O)[nH]c3=O)cc(F)cc12
inhibition (Fibroblast growth factor receptor 1 (FGFR1, Homo sapiens, UniProt P11362, V561M); enzyme activity, inhibitor; 0.1 µM): -4.4%

Nc1ncc(-c2nc(N3CCOCC3)nc(N3CCOCC3)n2)c(C(F)F)n1
remaining binding (FGFR1; cell-free assay, competition with immobilised ligand; 10 µM): 94%

N#CC1(c2ccccn2)CCN(Cc2cc(C(=O)O)c(=O)n3ccccc23)CC1
remaining binding (FGFR1; cell-free assay, competition with immobilised ligand; 1 µM): 98%

CC(C)(C)c1cc(C=C(C#N)C#N)cc(Br)c1O
remaining activity (FGFR1; enzyme activity, inhibitor; 0.5 µM): 95.9%

COc1ncccc1-c1cnn2ccc(N3CCN(C(=O)OC(C)C)CC3)nc12
remaining binding (FGFR1; binding, competition with immobilised ligand; 1 µM): 88%

Cn1cc(-c2cc(F)cc(N3CCn4c(cc5c4CCCC5)C3=O)c2CO)cc(Nc2ccc(N3CCN(C4COC4)CC3)cn2)c1=O
inhibition (FGFR1; enzyme activity, inhibitor; 0.1 µM): 9%

Cc1nn(C)cc1-c1nc2c(N3CCN(Cc4ccc(Cl)cc4)CC3)c(Cl)cnc2[nH]1
remaining binding (FGFR1; binding, competition with immobilised ligand; 1 µM): 62%

Cn1cc(-c2cccc(N3CCc4c(sc5c4CC(C)(C)C5)C3=O)c2CO)cc(Nc2ccncn2)c1=O
inhibition (FGFR1; enzyme activity, inhibitor; 1 µM): 9%

C#Cc1n[nH]c2c(-c3cn([C@@H](C)c4ccccc4)c(=O)[nH]c3=O)cc(F)cc12
inhibition (FGFR1; enzyme activity, inhibitor; 0.1 µM): 2.9%

Cn1cncc1[C@](O)(COc1ccc(C#N)cc1-c1ccc(OC(F)(F)F)cc1)c1ccc(C#N)cc1
remaining binding (FGFR1; cell-free assay, competition with immobilised ligand; 1 µM): 62%

COc1cc(Nc2ncc(F)c(Nc3ccc4c(n3)NC(=O)C(C)(C)O4)n2)cc(OC)c1OC
inhibition (FGFR1; binding, competition with immobilised ligand; 10 µM): 100%
